Source: ChEMBL document CHEMBL3352552, “Total synthesis and antibacterial testing of the A54556 cyclic acyldepsipeptides isolated from Streptomyces hawaiiensis” (J Nat Prod, 2014)
In brackets after ≈: the same amount, converted by molar mass. Activity calls are given as the source filed them. The calls are words filed in the database; no cut-off is given here. Where a SMILES comes first, the peptide text is derived from it. Bridges are numbered along the chain shown (N, C = ends). [ ]: non-standard residue; d: D form. The star is where a group is joined. Octatrienoyl(2E,4E,6E) = C/C=C/C=C/C=C/C(=O)*; Hexadienoyl(2E,4E) = C/C=C/C=C/C(=O)*; Pro(4R-Me) = C[C@H]1CN[C@H](C(=O)O)C1; NMeA = CN[C@@H](C)C(=O)O; X1 = CCC/C=C/C=C/C(=O)*

How the values were obtained:
Staphylococcus aureus = assay: Antibacterial activity against Staphylococcus aureus ATCC 29213 incubated for 16 to 18 hrs by broth microdilution method; assay type: functional
Outline: (§1)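 Colonies pre-grown 16−18 h at 37 °C in moist 5% CO₂ (Staph. aureus on LB agar; the others on GC agar with 1% IsoVitaleX), then diluted in BHI + 1% IsoVitaleX. Inoculum set by OD (600 nm Staph. aureus and S. pneumoniae; 550 nm N. meningitidis) to give ∼5 × 10⁵ cfu/mL per well. Twofold dilutions run 128–0.0625 μg/mL final. DMSO-only and medium blanks were included, with three independent plates, incubated 16−18 h at 37 °C in 5% CO₂.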

Streptococcus pneumoniae = assay: Antibacterial activity against Streptococcus pneumoniae ATCC 49619 incubated for 16 to 18 hrs by broth microdilution method; assay type: functional; outline: as §1
Neisseria meningitidis = assay: Antibacterial activity against Neisseria meningitidis H44/76 incubated for 16 to 18 hrs by broth microdilution method; assay type: functional; outline: as §1
[1] = molecular target: ATP-dependent Clp protease proteolytic subunit (Escherichia coli (strain K12)) (UniProt P0A6G7); assay: Activation of Escherichia coli ClpP assessed as degradation of casein-FITC substrate at 5 uM fluorescence-based biochemical assay
Chain of ATP-dependent Clp protease proteolytic subunit (Escherichia coli (strain K12)) (P0A6G7 whole entry): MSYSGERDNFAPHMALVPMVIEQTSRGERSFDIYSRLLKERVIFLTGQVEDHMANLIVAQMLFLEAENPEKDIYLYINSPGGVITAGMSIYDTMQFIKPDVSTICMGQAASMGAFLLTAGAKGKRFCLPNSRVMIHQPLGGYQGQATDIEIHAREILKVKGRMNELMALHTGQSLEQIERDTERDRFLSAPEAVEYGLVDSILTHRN

[2] = molecular target: ATP-dependent Clp protease proteolytic subunit (Escherichia coli (strain K12), UniProt P0A6G7); assay: Activation of Escherichia coli ClpP by ITC method
Chain of ATP-dependent Clp protease proteolytic subunit (P0A6G7 whole entry): as above

Structure (SMILES) | MIC (Staphylococcus aureus) [µg/mL] | MIC (Streptococcus pneumoniae) [µg/mL] | MIC (Neisseria meningitidis) [µg/mL] | Activity [1] | Kd [2] [nM]
C/C=C/C=C/C=C/C(=O)N[C@@H](Cc1ccccc1)C(=O)N[C@H]1COC(=O)[C@@H]2CCCN2C(=O)[C@H](C)NC(=O)[C@H](C)N(C)C(=O)[C@@H]2CCCN2C1=O ({Octatrienoyl(2E,4E,6E)}-FSP[NMeA]AP; ester 2-C) | 16 (≈ 22.7 µM) | 0.5 (≈ 0.709 µM) | 0.5 (≈ 0.709 µM) | Active | 700
CCC/C=C/C=C/C(=O)N[C@@H](Cc1ccccc1)C(=O)N[C@H]1COC(=O)[C@@H]2C[C@@H](C)CN2C(=O)[C@H](C)NC(=O)[C@H](C)N(C)C(=O)[C@@H]2CCCN2C1=O (X1-FSP[NMeA]A[Pro(4R-Me)]; ester 2-C) | 0.5 (≈ 0.694 µM) | < 0.0625 | < 0.0625 | Active | 
C/C=C/C=C/C(=O)N[C@@H](Cc1ccccc1)C(=O)N[C@H]1COC(=O)[C@@H]2CCCN2C(=O)[C@H](C)NC(=O)[C@H](C)N(C)C(=O)[C@@H]2CCCN2C1=O ({Hexadienoyl(2E,4E)}-FSP[NMeA]AP; ester 2-C) | 16 (≈ 23.6 µM) | 0.25 (≈ 0.368 µM) | 4 (≈ 5.89 µM) | inactive | 
NC[C@@H]1O[C@@H](O[C@H]2[C@H](O)[C@@H](O[C@H]3O[C@H](CO)[C@@H](O)[C@H](N)[C@H]3O)[C@H](N)C[C@@H]2N)[C@@H](O)[C@H](O)[C@H]1O [KANAMYCIN A] |  |  | 64 (≈ 132 µM) |  | 
CN[C@H](CC(C)C)C(=O)N[C@H]1C(=O)N[C@@H](CC(N)=O)C(=O)N[C@H]2C(=O)N[C@H]3C(=O)N[C@H](C(=O)N[C@H](C(=O)O)c4cc(O)cc(O)c4-c4cc3ccc4O)[C@H](O)c3ccc(c(Cl)c3)Oc3cc2cc(c3O[C@@H]2O[C@H](CO)[C@@H](O)[C@H](O)[C@H]2O[C@H]2C[C@](C)(N)[C@H](O)[C@H](C)O2)Oc2ccc(cc2Cl)[C@H]1O [VANCOMYCIN] |  | 2 (≈ 1.38 µM) |  |  | 

Continued, values first:

MIC (Staphylococcus aureus) [µg/mL] | MIC (Streptococcus pneumoniae) [µg/mL] | MIC (Neisseria meningitidis) [µg/mL] | Activity [1] | Kd [2] [nM] | Structure (SMILES)
128 (≈ 181 µM) | 0.25 (≈ 0.353 µM) | 64 (≈ 90.3 µM) | inactive |  | C[C@@H]1C[C@H]2C(=O)OC[C@H](NC(=O)[C@H](Cc3ccccc3)NC(=O)/C=C/C=C/CO)C(=O)N3CCC[C@H]3C(=O)N(C)[C@@H](C)C(=O)N[C@@H](C)C(=O)N2C1 (stereo in doubt)
4 (≈ 5.77 µM) | 0.125 (≈ 0.18 µM) | 2 (≈ 2.89 µM) | inactive |  | C/C=C/C=C/C(=O)N[C@@H](Cc1ccccc1)C(=O)N[C@H]1COC(=O)[C@@H]2C[C@@H](C)CN2C(=O)[C@H](C)NC(=O)[C@H](C)N(C)C(=O)[C@@H]2CCCN2C1=O ({Hexadienoyl(2E,4E)}-FSP[NMeA]A[Pro(4R-Me)]; ester 2-C)
4 (≈ 5.56 µM) | < 0.0625 | 0.125 (≈ 0.174 µM) | Active | 300 | C/C=C/C=C/C=C/C(=O)N[C@@H](Cc1ccccc1)C(=O)N[C@H]1COC(=O)[C@@H]2C[C@@H](C)CN2C(=O)[C@H](C)NC(=O)[C@H](C)N(C)C(=O)[C@@H]2CCCN2C1=O ({Octatrienoyl(2E,4E,6E)}-FSP[NMeA]A[Pro(4R-Me)]; ester 2-C)
